ChEMBL document CHEMBL5357024, “MDM2 Antagonist Idasanutlin Reduces HDAC1/2 Abundance and Corepressor Partners but Not HDAC3” (ACS Med Chem Lett, 2024)
The source made the active and inactive calls. No cut-off for these calls is given here.

Experiments:
[1] = target: T1, E3 ubiquitin-protein ligase Mdm2/Histone deacetylase 2 (Homo sapiens) (UniProt Q00987+Q92769); assay: PROTAC activity at MDM2/HDAC2 in human HCT-116 cells assessed as induction of HDAC2 degradation by Western blot analysis; type: cell-based; settings: dose 0.01-10 µM
[2] = target: Lysine-specific histone demethylase 1A (Homo sapiens) (UniProt O60341); assay: Induction of LSD1 degradation in human HCT-116 cells assessed as reduction in LSD1 abundance by measuring remaining activity at 0.025 uM measured after 24 hrs by Western blot analysis (reference value: 100%); type: cell-based
How it was run: (§1)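 HCT116 cells seeded in six-well plates for 24 h, then exposed 24 h to compound (0.01–10 μM) or DMSO in fresh medium. Lysis in Tris-HCl/NaCl/NP-40/Triton X-100 with protease inhibitor. Bradford-normalised 30 μg protein per lane. Quantitative Western blot used specific HDAC1, HDAC2, HDAC3, LSD1 or Sin3a antibodies with IRDye secondaries. Abundance compared with DMSO, n = 2 replicates.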

[3] = target: Lysine-specific histone demethylase 1A (Homo sapiens) (UniProt O60341); assay: Induction of LSD1 degradation in human HCT-116 cells assessed as reduction in LSD1 abundance by measuring remaining activity at 0.05 uM measured after 24 hrs by Western blot analysis (reference value: 100%); type: cell-based; how it was run: as §1
[4] = target: Lysine-specific histone demethylase 1A (Homo sapiens) (UniProt O60341); assay: Induction of LSD1 degradation in human HCT-116 cells assessed as reduction in LSD1 abundance by measuring remaining activity at 5 uM measured after 24 hrs by Western blot analysis (reference value: 100%); type: cell-based; how it was run: as §1
[5] = target: T1, E3 ubiquitin-protein ligase Mdm2/Histone deacetylase 2 (Homo sapiens); assay: PROTAC activity at MDM2/HDAC2 in human HCT-116 cells assessed as decrease in HDAC2 abundance by measuring remaining activity at 10 uM measured after 24 hrs by Western blot analysis (reference value: 100%); type: cell-based; how it was run: as §1
HCT-116 = assay: Effect on histone H3 lysine K56 acetylation in human HCT-116 cells assessed as increase in H3K56ac level at 0.1 to 10 uM by Western blot analysis; type: functional, cell-based; settings: dose 0.1-10 µM
How it was run: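 HCT116 cells (DMEM, 10% FBS, glutamine/pen/strep, 37 °C, 5% CO2) seeded 24 h, then treated with DMSO or compound in fresh medium. Pellets after lysis were acid-extracted with 0.4 N H2SO4 at 4 °C overnight. Acid histone extract run on 4–12% bis-Tris gels, transferred to nitrocellulose and probed for H3K56ac. IRDye secondaries with infrared imaging.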

[6] = target: T1, E3 ubiquitin-protein ligase Mdm2/Histone deacetylase 2 (Homo sapiens); assay: PROTAC activity at MDM2/HDAC2 in human HCT-116 cells assessed as decrease in HDAC2 abundance by measuring remaining activity at 0.5 uM measured after 24 hrs by Western blot analysis (reference value: 100%); type: cell-based; how it was run: as §1
[7] = target: T2, E3 ubiquitin-protein ligase Mdm2/Histone deacetylase 3 (Homo sapiens) (UniProt Q00987+O15379); assay: PROTAC activity at MDM2/HDAC3 in human HCT-116 cells assessed as reduction in HDAC3 abundance by measuring remaining activity at 0.01 uM measured after 24 hrs by Western blot analysis; type: cell-based; how it was run: as §1
[8] = target: Lysine-specific histone demethylase 1A (Homo sapiens) (UniProt O60341); assay: Induction of LSD1 degradation in human HCT-116 cells assessed as reduction in LSD1 abundance by measuring remaining activity at 1 uM measured after 24 hrs by Western blot analysis (reference value: 100%); type: cell-based; how it was run: as §1
[9] = target: T2, E3 ubiquitin-protein ligase Mdm2/Histone deacetylase 3 (Homo sapiens); assay: PROTAC activity at MDM2/HDAC3 in human HCT-116 cells assessed as reduction in HDAC3 abundance by measuring remaining activity at 1 uM measured after 24 hrs by Western blot analysis (reference value: 100%); type: cell-based
How it was run: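 HCT116 cells in DMEM with 10% FBS and glutamine/penicillin/streptomycin at 37 °C, 5% CO2. Seeded 4 × 10^5 cells/well, after 24 h treated 24 h with DMSO or compound in fresh medium. Lysed in Tris-HCl/NaCl/NP-40/Triton X-100 buffer with protease inhibitor, Bradford-quantified, 30 μg protein per lane. Quantitative Western blot with specific HDAC1/2/3 antibodies, IRDye secondaries, infrared imaging, versus DMSO. n = 2 replicates.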

[10] = target: T3, E3 ubiquitin-protein ligase Mdm2/Histone deacetylase 1 (Homo sapiens) (UniProt Q00987+Q13547); assay: PROTAC activity at MDM2/HDAC1 in human HCT-116 cells assessed as decrease in HDAC1 abundance by measuring remaining activity at 0.05 uM measured after 24 hrs by Western blot analysis (reference value: 100%); type: cell-based; how it was run: as §1
[11] = target: T2, E3 ubiquitin-protein ligase Mdm2/Histone deacetylase 3 (Homo sapiens); assay: PROTAC activity at MDM2/HDAC3 in human HCT-116 cells assessed as reduction in HDAC3 abundance by measuring remaining activity at 0.025 uM measured after 24 hrs by Western blot analysis; type: cell-based; how it was run: as §1
[12] = target: T3, E3 ubiquitin-protein ligase Mdm2/Histone deacetylase 1 (Homo sapiens); assay: PROTAC activity at MDM2/HDAC1 in human HCT-116 cells assessed as decrease in HDAC1 abundance by measuring remaining activity at 1 uM measured after 24 hrs by Western blot analysis (reference value: 100%); type: cell-based; how it was run: as §1

T1 sequence (Q00987 whole entry, looked up): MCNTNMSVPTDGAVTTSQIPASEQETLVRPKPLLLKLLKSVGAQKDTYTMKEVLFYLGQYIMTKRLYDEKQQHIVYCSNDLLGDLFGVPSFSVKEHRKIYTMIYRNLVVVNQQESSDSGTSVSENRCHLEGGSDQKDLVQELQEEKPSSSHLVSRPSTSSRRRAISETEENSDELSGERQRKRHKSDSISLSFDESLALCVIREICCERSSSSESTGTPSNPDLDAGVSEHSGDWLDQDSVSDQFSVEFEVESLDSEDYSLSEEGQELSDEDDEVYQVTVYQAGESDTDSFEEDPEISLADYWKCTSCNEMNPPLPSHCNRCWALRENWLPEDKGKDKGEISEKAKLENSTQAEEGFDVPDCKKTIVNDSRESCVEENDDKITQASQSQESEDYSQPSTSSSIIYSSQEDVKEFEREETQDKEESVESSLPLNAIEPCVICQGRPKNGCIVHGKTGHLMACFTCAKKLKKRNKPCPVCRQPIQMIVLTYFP
T1 sequence (Q92769 whole entry, looked up): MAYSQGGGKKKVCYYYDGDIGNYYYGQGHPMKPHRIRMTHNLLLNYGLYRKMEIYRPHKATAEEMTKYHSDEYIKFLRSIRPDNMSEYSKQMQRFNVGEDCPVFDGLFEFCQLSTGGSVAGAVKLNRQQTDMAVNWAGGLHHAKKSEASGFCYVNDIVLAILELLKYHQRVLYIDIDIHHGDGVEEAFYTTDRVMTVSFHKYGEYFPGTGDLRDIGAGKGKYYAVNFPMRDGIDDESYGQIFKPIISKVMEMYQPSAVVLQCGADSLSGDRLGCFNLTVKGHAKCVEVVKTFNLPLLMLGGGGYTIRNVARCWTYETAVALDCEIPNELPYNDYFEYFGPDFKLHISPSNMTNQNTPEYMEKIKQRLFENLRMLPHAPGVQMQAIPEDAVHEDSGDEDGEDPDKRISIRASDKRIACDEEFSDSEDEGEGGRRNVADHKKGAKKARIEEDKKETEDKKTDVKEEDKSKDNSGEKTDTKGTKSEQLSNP
T2 sequence (O15379 whole entry, looked up): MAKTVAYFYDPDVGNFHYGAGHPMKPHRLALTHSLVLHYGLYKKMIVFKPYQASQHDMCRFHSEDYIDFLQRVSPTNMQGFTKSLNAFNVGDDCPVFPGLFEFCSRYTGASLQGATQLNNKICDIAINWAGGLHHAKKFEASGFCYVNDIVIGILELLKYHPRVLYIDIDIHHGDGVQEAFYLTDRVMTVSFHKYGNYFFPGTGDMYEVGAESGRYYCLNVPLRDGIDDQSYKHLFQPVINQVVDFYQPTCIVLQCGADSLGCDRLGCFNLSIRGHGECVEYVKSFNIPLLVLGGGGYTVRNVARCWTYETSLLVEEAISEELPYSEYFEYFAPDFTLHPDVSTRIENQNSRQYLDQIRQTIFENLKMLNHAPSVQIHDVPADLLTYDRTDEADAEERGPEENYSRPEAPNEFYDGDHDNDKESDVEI
T2 sequence (Q00987 whole entry, looked up): as the sequence (Q00987 whole entry, looked up) above
T3 sequence (Q00987 whole entry, looked up): as above
T3 sequence (Q13547 whole entry, looked up): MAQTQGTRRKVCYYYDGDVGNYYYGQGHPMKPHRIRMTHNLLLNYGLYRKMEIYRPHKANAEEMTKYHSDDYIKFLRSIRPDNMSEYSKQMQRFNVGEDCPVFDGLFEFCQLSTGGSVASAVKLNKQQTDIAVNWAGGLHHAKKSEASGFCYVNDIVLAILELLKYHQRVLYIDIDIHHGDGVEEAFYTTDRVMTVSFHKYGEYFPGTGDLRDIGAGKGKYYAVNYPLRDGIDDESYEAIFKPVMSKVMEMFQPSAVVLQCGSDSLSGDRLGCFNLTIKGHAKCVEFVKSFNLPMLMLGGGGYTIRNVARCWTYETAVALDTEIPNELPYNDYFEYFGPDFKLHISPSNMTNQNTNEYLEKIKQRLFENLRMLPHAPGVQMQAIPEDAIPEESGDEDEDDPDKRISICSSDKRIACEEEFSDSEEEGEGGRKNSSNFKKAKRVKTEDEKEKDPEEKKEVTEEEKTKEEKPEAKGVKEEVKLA

Activity [1]: Dose-Dependent Effect | Activity [2]: 102% | Activity [3]: 95% | Activity [4]: 70% | Activity [5]: 54% | Activity [6]: 89% | Activity [7]: 98% | Activity [8]: 81% | Activity [9]: 104% | Activity [10]: 88% | Activity [11]: 100% | Activity [12]: 43%
SMILES: COc1cc(C(=O)NCCOCCOCCOCCOCCC(=O)Nc2ccc(C(=O)Nc3ccccc3N)cc2)ccc1NC(=O)[C@@H]1N[C@@H](CC(C)(C)C)[C@](C#N)(c2ccc(Cl)cc2F)[C@H]1c1cccc(Cl)c1F
Activity (HCT-116): inactive
